Laboratory results published in ChEMBL document CHEMBL1151736, “Design, synthesis, and biological evaluation of a series of 2-hydroxyisoquinoline-1,3(2H,4H)-diones as dual inhibitors of human immunodeficiency virus type 1 integrase and the reverse transcriptase RNase H domain” (J Med Chem, 2008).

What was measured:
[1] = target: T1, Human immunodeficiency virus type 1 integrase (Human immunodeficiency virus 1, UniProt Q7ZJM1)
[2] = tested on: Human immunodeficiency virus 1; assay: Antiviral activity against HIV1 3B infected in human MT4 cells assessed as inhibition virus-induced cytopathic effect by MTT assay; type: functional, organism-based; settings: Human immunodeficiency virus 1, 3B
[3] = Inhibition of HIV1 RNase H; set-up: species or system Human immunodeficiency virus 1
[4] = tested on: Human immunodeficiency virus 1; assay: Selectivity ratio of IC50 for HIV1 RNase H to IC50 for HIV1 integrase
In short: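 Ratio of the RNase H IC50 to the overall-integrase IC50. For RNase H, recombinant HIV-1 RT (4.5 pmol) was preincubated with compound for 10 min at 37 °C. It then ran 10 min at 37 °C on a 3H-RNA/DNA duplex with 6 mM MgCl2 and 80 mM KCl at pH 8.0, read by TCA-precipitated radioactivity. For integrase, ELISA used 1.6 µM integrase and 7 nM biotin/digoxigenin oligos with 10 mM MgCl2, 1 h at 37 °C.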

[5] = Cytotoxicity against human MT4 cells by MTT assay; type: cell-based
[6] = target: Human immunodeficiency virus type 1 reverse transcriptase (Human immunodeficiency virus 1) (UniProt Q72547); assay: Inhibition of HIV1 reverse transcriptase at 50 uM
In short: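 RNA-dependent DNA polymerase activity: recombinant RT preincubated 10 min at 37 °C with compound (1.0, 10.0, 50.0 µM), then 10 min at 37 °C with poly(A)-oligo(dT) 20 µg/mL, 20 µM dTTP plus [3H]dTTP, 5 mM MgCl2, 100 mM KCl, 10 mM DTT, 50 mM Tris-HCl pH 8.0; TCA-precipitated radioactivity on nitrocellulose; percent inhibition.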

[7] = target: T1, Human immunodeficiency virus type 1 integrase; remark: listed apart in the source
[8] = target: T1, Human immunodeficiency virus type 1 integrase; remark: listed apart in the source

T1 sequence (Q7ZJM1 whole entry): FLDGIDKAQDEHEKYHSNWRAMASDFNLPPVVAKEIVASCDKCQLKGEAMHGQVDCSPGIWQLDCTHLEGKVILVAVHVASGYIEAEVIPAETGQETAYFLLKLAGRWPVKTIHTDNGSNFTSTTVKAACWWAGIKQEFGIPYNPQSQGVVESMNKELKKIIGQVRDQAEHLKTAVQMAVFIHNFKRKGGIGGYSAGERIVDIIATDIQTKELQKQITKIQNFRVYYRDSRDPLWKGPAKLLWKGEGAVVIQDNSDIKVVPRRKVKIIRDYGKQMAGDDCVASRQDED

IC50 [1]	IC50 [3]	Ratio IC50 [4]	inhibition [6]	IC50 [7]	IC50 [8]	Compound	EC50 [2]	CC50 [5]
5.42 µM	7.2 µM	1.3	50%			O=C1Cc2ccc(-c3ccc(O)cc3)cc2C(=O)N1O	> 186 µM	> 186 µM
6.32 µM	5.9 µM		40%			O=C1Cc2ccccc2C(=O)N1O		
0.09 µM	> 80 µM	> 889	40%	0.1 µM	7.79 µM	O=C(Cc1ccccc1)Nc1ccc2c(c1)C(=O)N(O)C(=O)C2	> 121 µM	> 121 µM
1.73 µM	> 80 µM	> 47	40%			O=C1Cc2ccc(-c3ccccc3)cc2C(=O)N1O	> 66 µM	> 66 µM
0.13 µM	35.3 µM	272	40%	0.02 µM	0.75 µM	O=C(Cc1ccc(F)cc1)Nc1ccc2c(c1)C(=O)N(O)C(=O)C2	> 116 µM	> 116 µM
2.22 µM	37.4 µM	17	40%			O=C1Cc2ccc(O)cc2C(=O)N1O	> 48 µM	> 48 µM
1.24 µM	5.7 µM	4.7	40%			O=C(Nc1ccc2c(c1)C(=O)N(O)C(=O)C2)c1ccccc1	22 µM	84 µM
0.59 µM	40.7 µM	69	40%			CC(=O)Nc1ccc2c(c1)C(=O)N(O)C(=O)C2	148 µM	> 250 µM
8.5 µM	48 µM	5.6	40%			O=C1Cc2ccc([N+](=O)[O-])cc2C(=O)N1O	> 205 µM	> 205 µM
1.47 µM	22.2 µM	15.8	60%			O=C1Cc2ccc(-c3ccc(F)cc3)cc2C(=O)N1O	> 46 µM	> 46 µM
1.8 µM	10.7 µM	5.9	40%			O=C1Cc2ccc(-c3ccc(C(F)(F)F)cc3)cc2C(=O)N1O	> 47 µM	> 47 µM
0.8 µM	28.9 µM	36.1	40%			O=C1Cc2ccc(Cl)cc2C(=O)N1O	> 48 µM	> 48 µM
1.22 µM	58 µM	48.3	40%			O=C1Cc2ccc(I)cc2C(=O)N1O	> 70 µM	> 70 µM
0.41 µM	7.1 µM	17.3	40%			O=C(Nc1ccc2c(c1)C(=O)N(O)C(=O)C2)c1ccc(F)cc1	> 120 µM	> 120 µM
0.58 µM	> 96 µM	> 166	40%	0.9 µM	1.4 µM	O=C1Cc2ccc(Br)cc2C(=O)N1O	> 64 µM	> 64 µM
8.9 µM	10.8 µM	1.2	40%			O=C(Nc1ccc2c(c1)C(=O)N(O)C(=O)C2)c1cccc([N+](=O)[O-])c1		
0.56 µM	6.6 µM	11.8	70%			O=C1Cc2ccc(-c3ccc(O)c(O)c3)cc2C(=O)N1O	> 89 µM	> 89 µM
18.8 µM	> 80 µM	> 4.2	40%			CCCCC(=O)Nc1ccc2c(c1)C(=O)N(O)C(=O)C2	> 250 µM	> 250 µM
